Laboratory results as given in ChEMBL document CHEMBL4024762, “Discovery of N-(3-Carbamoyl-5,5,7,7-tetramethyl-5,7-dihydro-4H-thieno[2,3-c]pyran-2-yl)-lH-pyrazole-5-carboxamide (GLPG1837), a Novel Potentiator Which Can Open Class III Mutant Cystic Fibrosis Transmembrane Conductance Regulator (CFTR) Channels to a High Extent” (J Med Chem, 2018).
Values after ≈ are worked out from the molar mass of the structure shown. Active and inactive are the calls of the source. The calls are words filed in the database; no cut-off is given here.

Key:
[1] = target: Cystic fibrosis transmembrane conductance regulator (Homo sapiens, UniProt P13569, F508DEL); assay: (§1) Potentiation of CFTR F508del mutant (unknown origin) expressed in human CFBE41o cells incubated for 10 mins in presence of forskolin measured for 7 secs by YFP halide assay; type: cell-based
Method in brief: (§2)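 CFBE41o- cells (CF bronchial line) transduced by adenovirus with F508del CFTR and YFP (H148Q/I152L/F47L). Cells held 24 h at 27°C, then treated 10 min at room temperature with 10 µM forskolin plus potentiator. YFP fluorescence read for 7 s across addition of NaI buffer (137 mM NaI). Activity = 1-(F/F0).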

[2] = test system: Cystic fibrosis transmembrane conductance regulator (Homo sapiens), P13569 [F508del]; assay: as §1; type: cell-based; set-up: concentration or dose not given beside the values; method in brief: as §2
[3] = test system: Cystic fibrosis transmembrane conductance regulator (Homo sapiens), P13569 [G551D]; assay: (§3) Potentiation of CFTR G551D mutant (unknown origin) expressed in HEK293 cells incubated for 10 mins in presence of forskolin measured for 2 mins by YFP halide assay; type: cell-based; set-up: concentration or dose not given beside the values
Method in brief: (§4)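 HEK293 cells transfected with the mutant CFTR (G551D, G178R, S549N or R117H) and YFP (H148Q/I152L/F47L), seeded directly after transfection, then 24 h at 37°C. Treated 10 min at room temperature with 10 µM forskolin plus potentiator. Fluorescence read for 2 min across addition of NaI buffer (375 mM NaI). Activity = 1-(F/F0).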

[4] = Unbound intrinsic clearance in human microsomes; type: ADME, Microsome
[5] = Unbound intrinsic clearance in rat microsomes; type: ADME, Microsome
Method in brief: (§5)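 Intrinsic clearance in liver microsomes or hepatocytes, corrected for non-specific binding using fraction unbound in microsomes (Fu,mic) or in hepatocyte incubations (Fu,inc).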

[6] = test system: Cystic fibrosis transmembrane conductance regulator (Homo sapiens), P13569 [R117H]; assay: Potentiation of CFTR R117H mutant (unknown origin) expressed in HEK293 cells incubated for 10 mins in presence of forskolin measured for 2 mins by YFP halide assay relative to ivacaftor; type: cell-based
[7] = Unbound intrinsic clearance in human hepatocytes; type: ADME, cell-based, Hepatocyte
[8] = AUC in rat at 5 mg/kg, po; type: ADME, organism-based; conditions: in vivo
Cytochrome P450 2C9 = Cytochrome P450 2C9 (Homo sapiens, UniProt P11712); assay: Inhibition of CYP2C9 (unknown origin); type: ADME
Cytochrome P450 2C19 = Cytochrome P450 2C19 (Homo sapiens, UniProt P33261); assay: Inhibition of CYP2C19 (unknown origin); type: ADME
Homo sapiens [9] = assay: Toxicity in human up to 800 mg, bid administered for 14 days; conditions: 336 h
[10] = Cmax in rat at 300 mg/kg, po; type: ADME, organism-based; set-up: dose 300 mg/kg, route oral; conditions: in vivo
[11] = Cmax in rat at 5 mg/kg, po; type: ADME, organism-based; set-up: dose 5 mg/kg, route oral; conditions: in vivo
Cytochrome P450 1A2 = target: T1, Cytochrome P450 1A2 (Homo sapiens, UniProt P05177); assay: Inhibition of CYP1A2 (unknown origin); type: ADME
T1 sequence (P05177 whole entry): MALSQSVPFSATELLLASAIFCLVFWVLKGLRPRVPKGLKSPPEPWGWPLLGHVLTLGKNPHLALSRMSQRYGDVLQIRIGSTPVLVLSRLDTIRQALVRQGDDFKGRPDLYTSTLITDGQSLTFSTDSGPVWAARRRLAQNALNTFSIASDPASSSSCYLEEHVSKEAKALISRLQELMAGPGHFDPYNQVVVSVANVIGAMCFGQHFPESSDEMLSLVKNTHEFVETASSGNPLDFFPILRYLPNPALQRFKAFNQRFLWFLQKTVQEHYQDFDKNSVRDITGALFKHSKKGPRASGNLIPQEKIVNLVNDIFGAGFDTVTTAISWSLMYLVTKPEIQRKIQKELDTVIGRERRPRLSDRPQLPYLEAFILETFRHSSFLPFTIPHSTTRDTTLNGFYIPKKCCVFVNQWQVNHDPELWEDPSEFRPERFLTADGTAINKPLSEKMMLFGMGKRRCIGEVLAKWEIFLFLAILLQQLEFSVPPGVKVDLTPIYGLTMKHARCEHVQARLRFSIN

Cytochrome P450 3A4 = Cytochrome P450 3A4 (Homo sapiens, UniProt P08684); assay: Inhibition of CYP3A4 (unknown origin); type: ADME
[12] = Thermodynamic solubility of the compound at pH 7.4; type: physicochemical; conditions: buffer, read-out: Therm_solubility
[13] = Thermodynamic solubility of the compound at pH 3; type: physicochemical; conditions: buffer, read-out: Therm_solubility
[14] = Half life in dog at 1 mg/kg, iv; type: ADME, organism-based, Canis lupus familiaris; conditions: in vivo
Method in brief: (§6)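 IV PK in rat and dog at 1 mg/kg. Cl, Cl,unb (L/h/kg), Vd (L/kg) and T1/2 (h) were derived from plasma levels.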

Rattus norvegicus = assay: Unbound clearance in rat at 1 mg/kg, iv; type: ADME, organism-based; conditions: in vivo; method in brief: as §6
[15] = Volume of distribution in rat at 1 mg/kg, iv; type: ADME, organism-based; conditions: in vivo; method in brief: as §6
[16] = Efflux ratio of permeability in MDCK cells; type: ADME, cell-based, Canis lupus familiaris; conditions: dog
[17] = Permeability across apical to basolateral side in MDCK cells; type: ADME, cell-based, Canis lupus familiaris; conditions: dog, read-out: permeability
[18] = test system: Cystic fibrosis transmembrane conductance regulator (Homo sapiens), P13569 [G551D]; assay: Potentiation of CFTR G551D mutant in primary HBE cells assessed as increase in channel conductivity measured every 2 mins for 20 mins by TECC assay relative to ivacaftor; type: cell-based
Cytochrome P450 2D6 = Cytochrome P450 2D6 (Homo sapiens, UniProt P10635); assay: Inhibition of CYP2D6 (unknown origin); type: ADME
[19] = Clearance in dog at 1 mg/kg, iv; type: ADME, organism-based, Canis lupus familiaris; conditions: in vivo; method in brief: as §6
[20] = Oral bioavailability in rat at 5 mg/kg; type: ADME, organism-based; conditions: in vivo
Method in brief: (§7)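 F% in rat and dog after a 5 mg/kg PO dose, referenced to the 1 mg/kg IV PK parameters.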

Canis familiaris = assay: Unbound clearance in dog at 1 mg/kg, iv; type: ADME, organism-based, Canis lupus familiaris; conditions: in vivo; method in brief: as §6
[21] = target: Voltage-gated inwardly rectifying potassium channel KCNH2 (Homo sapiens, UniProt Q12809); assay: Inhibition of human ERG by manual patch clamp method
Homo sapiens [22] = assay: Toxicity in human up to 2000 mg administered as single dose
[23] = Clearance in rat at 1 mg/kg, iv; type: ADME, organism-based; conditions: in vivo; method in brief: as §6
[24] = test system: Cystic fibrosis transmembrane conductance regulator (Homo sapiens), P13569 [G178R]; assay: Potentiation of CFTR G178R mutant (unknown origin) expressed in HEK293 cells incubated for 10 mins in presence of forskolin measured for 2 mins by YFP halide assay relative to ivacaftor; type: cell-based
[25] = Half life in rat at 1 mg/kg, iv; type: ADME, organism-based; conditions: in vivo; method in brief: as §6
[26] = Unbound intrinsic clearance in rat hepatocytes; type: ADME, cell-based, Hepatocyte; method in brief: as §5
[27] = test system: Cystic fibrosis transmembrane conductance regulator (Homo sapiens), P13569 [F508del]; assay: Potentiation of CFTR F508del mutant in primary HBE cells assessed as increase in channel conductivity measured every 2 mins for 20 mins by TECC assay; type: cell-based
Method in brief: (§8)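 TECC on primary epithelia bathed both sides in NaCl Ringer, pH 7.4, at 37°C. Apical amiloride 100 µM; forskolin 10 µM apical and basolateral. One compound concentration per transwell. EC50 derived from the increase in Ieq. Duplicate or triplicate, mean ± SEM; 10 µM CFTRinh-172 used for specificity.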

[28] = Oral bioavailability in dog at 5 mg/kg; type: ADME, organism-based, Canis lupus familiaris; conditions: in vivo; method in brief: as §7
[29] = target: T2, Cystic fibrosis transmembrane conductance regulator (Homo sapiens, UniProt P13569, G551D); assay: Potentiation of CFTR G551D mutant in primary HBE cells assessed as increase in channel conductivity measured every 2 mins for 20 mins by TECC assay; type: cell-based; method in brief: as §8
[30] = target: T2, Cystic fibrosis transmembrane conductance regulator; assay: as §3; type: cell-based; method in brief: as §4
[31] = test system: Cystic fibrosis transmembrane conductance regulator (Homo sapiens), P13569 [S549N]; assay: Potentiation of CFTR S549N mutant (unknown origin) expressed in HEK293 cells incubated for 10 mins in presence of forskolin measured for 2 mins by YFP halide assay relative to ivacaftor; type: cell-based
[32] = Volume of distribution in dog at 1 mg/kg, iv; type: ADME, organism-based, Canis lupus familiaris; conditions: in vivo; method in brief: as §6
[33] = AUC in rat at 300 mg/kg, po; type: ADME, organism-based; conditions: in vivo
Homo sapiens [34] = organism: Homo sapiens; assay: Selectivity ratio of EC50 for CFTR G551D mutant (unknown origin) to EC50 for CFTR F508del mutant (unknown origin)

T2 sequence (P13569 whole entry G551D): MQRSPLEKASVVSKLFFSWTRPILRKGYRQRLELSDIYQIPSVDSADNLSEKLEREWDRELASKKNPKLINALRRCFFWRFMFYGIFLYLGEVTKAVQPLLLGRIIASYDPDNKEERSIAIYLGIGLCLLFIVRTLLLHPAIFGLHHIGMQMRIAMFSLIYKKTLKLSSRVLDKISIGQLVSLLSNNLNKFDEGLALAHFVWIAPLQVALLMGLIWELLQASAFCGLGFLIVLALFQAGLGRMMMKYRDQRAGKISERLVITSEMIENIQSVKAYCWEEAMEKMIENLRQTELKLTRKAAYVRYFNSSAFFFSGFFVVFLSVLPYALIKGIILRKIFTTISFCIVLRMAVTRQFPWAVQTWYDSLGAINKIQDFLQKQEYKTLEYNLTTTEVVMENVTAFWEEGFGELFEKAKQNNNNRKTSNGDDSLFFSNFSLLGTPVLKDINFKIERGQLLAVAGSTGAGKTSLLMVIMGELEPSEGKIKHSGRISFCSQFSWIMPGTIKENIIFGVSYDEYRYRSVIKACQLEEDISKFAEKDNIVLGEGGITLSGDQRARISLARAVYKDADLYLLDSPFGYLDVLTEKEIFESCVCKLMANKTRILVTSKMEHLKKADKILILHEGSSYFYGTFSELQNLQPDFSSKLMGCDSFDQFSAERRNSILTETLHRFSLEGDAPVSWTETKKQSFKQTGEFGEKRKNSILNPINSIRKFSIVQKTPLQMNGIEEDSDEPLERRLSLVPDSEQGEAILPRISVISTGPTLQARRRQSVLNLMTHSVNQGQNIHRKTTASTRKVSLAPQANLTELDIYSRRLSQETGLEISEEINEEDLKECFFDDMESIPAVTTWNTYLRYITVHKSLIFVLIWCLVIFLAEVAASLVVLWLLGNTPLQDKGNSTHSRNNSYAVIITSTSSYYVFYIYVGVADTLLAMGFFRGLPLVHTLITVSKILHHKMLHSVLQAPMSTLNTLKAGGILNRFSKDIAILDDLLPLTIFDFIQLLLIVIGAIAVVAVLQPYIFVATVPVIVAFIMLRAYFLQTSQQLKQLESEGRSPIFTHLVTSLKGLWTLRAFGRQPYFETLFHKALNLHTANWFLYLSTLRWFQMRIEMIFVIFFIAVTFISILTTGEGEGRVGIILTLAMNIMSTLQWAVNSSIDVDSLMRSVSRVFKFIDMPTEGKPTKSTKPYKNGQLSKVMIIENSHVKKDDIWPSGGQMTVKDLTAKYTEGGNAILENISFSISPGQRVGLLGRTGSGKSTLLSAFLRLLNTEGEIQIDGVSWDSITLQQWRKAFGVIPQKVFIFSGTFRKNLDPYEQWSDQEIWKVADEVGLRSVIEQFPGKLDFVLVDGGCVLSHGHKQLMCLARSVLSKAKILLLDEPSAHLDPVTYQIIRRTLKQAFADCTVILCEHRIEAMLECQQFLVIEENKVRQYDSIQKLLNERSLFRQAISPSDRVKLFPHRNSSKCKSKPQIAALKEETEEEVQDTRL
Cystic fibrosis transmembrane conductance regulator (Homo sapiens), P13569 [G551D], sequence (P13569 whole entry G551D): as above
Cystic fibrosis transmembrane conductance regulator (Homo sapiens), P13569 [F508del], sequence (P13569 as listed by the source): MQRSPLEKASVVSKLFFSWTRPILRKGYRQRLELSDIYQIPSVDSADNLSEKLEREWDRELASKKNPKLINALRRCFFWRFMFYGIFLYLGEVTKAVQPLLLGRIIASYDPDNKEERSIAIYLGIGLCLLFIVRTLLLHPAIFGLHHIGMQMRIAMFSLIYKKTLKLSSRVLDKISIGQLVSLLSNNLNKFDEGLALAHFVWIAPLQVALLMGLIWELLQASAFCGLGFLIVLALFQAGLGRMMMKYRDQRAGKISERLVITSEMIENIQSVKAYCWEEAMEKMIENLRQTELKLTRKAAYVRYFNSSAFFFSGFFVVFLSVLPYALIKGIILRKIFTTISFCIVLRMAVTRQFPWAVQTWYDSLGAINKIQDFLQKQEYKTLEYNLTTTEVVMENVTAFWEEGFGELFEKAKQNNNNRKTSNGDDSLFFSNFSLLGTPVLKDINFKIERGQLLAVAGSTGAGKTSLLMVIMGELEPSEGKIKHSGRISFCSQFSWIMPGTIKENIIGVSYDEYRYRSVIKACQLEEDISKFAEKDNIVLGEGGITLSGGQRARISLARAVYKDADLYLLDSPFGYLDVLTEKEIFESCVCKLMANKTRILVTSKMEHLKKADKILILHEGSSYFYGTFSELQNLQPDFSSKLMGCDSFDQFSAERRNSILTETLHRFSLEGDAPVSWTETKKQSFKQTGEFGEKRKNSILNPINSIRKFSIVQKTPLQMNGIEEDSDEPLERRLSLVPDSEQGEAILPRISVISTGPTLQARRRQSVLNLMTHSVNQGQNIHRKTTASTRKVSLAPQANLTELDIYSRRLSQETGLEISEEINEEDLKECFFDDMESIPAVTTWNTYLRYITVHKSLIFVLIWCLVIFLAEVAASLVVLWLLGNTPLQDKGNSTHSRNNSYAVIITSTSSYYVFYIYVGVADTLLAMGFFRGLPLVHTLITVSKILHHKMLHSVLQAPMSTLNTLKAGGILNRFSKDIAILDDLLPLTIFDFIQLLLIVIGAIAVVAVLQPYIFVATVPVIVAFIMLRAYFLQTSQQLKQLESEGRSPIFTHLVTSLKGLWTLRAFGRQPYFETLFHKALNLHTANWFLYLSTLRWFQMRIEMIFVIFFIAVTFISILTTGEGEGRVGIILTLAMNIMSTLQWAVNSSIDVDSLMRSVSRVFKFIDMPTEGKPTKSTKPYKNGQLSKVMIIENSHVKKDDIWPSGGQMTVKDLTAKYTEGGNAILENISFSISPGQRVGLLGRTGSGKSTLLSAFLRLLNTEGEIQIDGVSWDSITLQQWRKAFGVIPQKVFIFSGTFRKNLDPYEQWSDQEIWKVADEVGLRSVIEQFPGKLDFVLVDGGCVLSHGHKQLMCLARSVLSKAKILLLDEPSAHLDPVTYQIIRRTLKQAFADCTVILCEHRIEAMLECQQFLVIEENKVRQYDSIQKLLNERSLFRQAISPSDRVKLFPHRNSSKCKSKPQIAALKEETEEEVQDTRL
Cystic fibrosis transmembrane conductance regulator (Homo sapiens, UniProt P13569, F508DEL), sequence (P13569 as listed by the source): as above
Voltage-gated inwardly rectifying potassium channel KCNH2, sequence (Q12809 whole entry): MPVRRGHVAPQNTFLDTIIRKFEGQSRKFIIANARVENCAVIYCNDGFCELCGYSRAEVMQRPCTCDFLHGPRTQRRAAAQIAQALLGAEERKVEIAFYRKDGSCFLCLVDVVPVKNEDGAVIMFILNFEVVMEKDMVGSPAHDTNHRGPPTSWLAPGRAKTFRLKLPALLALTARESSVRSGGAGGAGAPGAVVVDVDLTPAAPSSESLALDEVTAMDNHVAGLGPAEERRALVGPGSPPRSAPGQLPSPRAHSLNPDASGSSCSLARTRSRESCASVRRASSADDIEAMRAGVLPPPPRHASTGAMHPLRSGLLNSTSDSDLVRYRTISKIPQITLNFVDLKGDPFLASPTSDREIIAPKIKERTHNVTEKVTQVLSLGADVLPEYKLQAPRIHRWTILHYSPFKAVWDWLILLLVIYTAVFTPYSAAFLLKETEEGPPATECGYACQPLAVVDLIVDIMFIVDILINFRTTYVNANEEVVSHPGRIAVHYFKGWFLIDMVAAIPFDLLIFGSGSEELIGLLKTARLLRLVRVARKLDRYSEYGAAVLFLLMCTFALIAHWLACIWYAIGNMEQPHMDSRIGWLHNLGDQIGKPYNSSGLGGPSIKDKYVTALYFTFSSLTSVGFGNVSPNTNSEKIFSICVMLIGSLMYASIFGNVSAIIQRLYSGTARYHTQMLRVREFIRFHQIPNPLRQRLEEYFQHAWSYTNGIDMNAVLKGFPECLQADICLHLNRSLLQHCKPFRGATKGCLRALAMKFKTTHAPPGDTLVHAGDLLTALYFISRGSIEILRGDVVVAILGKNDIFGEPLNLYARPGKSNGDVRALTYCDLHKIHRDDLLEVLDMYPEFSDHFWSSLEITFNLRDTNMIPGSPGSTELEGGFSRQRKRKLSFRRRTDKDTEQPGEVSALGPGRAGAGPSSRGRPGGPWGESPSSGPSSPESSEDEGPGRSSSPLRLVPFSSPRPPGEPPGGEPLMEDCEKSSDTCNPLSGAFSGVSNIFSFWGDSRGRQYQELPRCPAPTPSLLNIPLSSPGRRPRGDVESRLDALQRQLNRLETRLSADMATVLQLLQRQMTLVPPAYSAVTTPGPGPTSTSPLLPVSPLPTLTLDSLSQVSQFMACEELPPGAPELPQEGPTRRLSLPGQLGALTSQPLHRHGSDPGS
Cytochrome P450 2D6, sequence (P10635 whole entry): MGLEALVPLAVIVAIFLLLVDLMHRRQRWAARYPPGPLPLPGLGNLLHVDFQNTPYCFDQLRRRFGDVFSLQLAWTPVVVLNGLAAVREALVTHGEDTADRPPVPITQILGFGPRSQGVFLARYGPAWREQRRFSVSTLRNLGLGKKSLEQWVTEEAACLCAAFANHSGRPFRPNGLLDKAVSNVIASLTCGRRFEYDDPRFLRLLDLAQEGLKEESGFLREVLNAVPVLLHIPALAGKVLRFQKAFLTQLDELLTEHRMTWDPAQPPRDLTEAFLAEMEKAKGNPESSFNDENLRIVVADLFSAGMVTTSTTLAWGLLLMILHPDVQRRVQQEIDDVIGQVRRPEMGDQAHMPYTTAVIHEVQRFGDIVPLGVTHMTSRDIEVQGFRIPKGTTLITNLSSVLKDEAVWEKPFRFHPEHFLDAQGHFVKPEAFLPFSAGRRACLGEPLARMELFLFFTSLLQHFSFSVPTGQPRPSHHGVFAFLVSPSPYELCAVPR
Cystic fibrosis transmembrane conductance regulator (Homo sapiens), P13569 [G178R], sequence (P13569 whole entry G178R): as the sequence (P13569 whole entry G551D) above, with G178R, D551G counted along it
Cystic fibrosis transmembrane conductance regulator (Homo sapiens), P13569 [S549N], sequence (P13569 whole entry S549N): as the sequence (P13569 whole entry G551D) above, with S549N, D551G counted along it
Cystic fibrosis transmembrane conductance regulator (Homo sapiens), P13569 [R117H], sequence (P13569 whole entry R117H): as the sequence (P13569 whole entry G551D) above, with R117H, D551G counted along it

SMILES: CC1(C)Cc2c(sc(NC(=O)c3[nH]ncc3Cl)c2C(N)=O)C(C)(C)O1
- EC50 [1]: 2 nM
- Activity [2]: 96%
- Activity [3]: 77%

SMILES: CC1(C)Cc2c(sc(NC(=O)c3ccn[nH]3)c2C(N)=O)C(C)(C)O1
- CL free [4]: 18.3 mL/min/kg
- CL free [5]: 28.3 mL/min/kg
- Efficacy [6]: 119%
- CL free [7]: 30 mL/min/kg
- AUC [8]: 1540 ng·h/mL
- EC50 (Cytochrome P450 2C9): > 100000 nM
- EC50 (Cytochrome P450 2C19): > 100000 nM
- Activity (Homo sapiens [9]): Non-Toxic
- Cmax [10]: 4670 ng/mL
- Cmax [11]: 331 ng/mL
- EC50 (Cytochrome P450 1A2): > 100000 nM
- EC50 (Cytochrome P450 3A4): > 100000 nM
- solubility thermodynamic [12]: 8.6 µM (≈ 3 µg/mL)
- solubility thermodynamic [13]: 11 µM (≈ 3.83 µg/mL)
- half-life [14]: 3 h
- CL free (Rattus norvegicus): 400 mL/min/kg
- Vd [15]: 4.8 L/kg
- efflux ratio [16]: 2.6
- Papp A→B [17]: 11 ×10⁻⁶ cm/s
- Activity [18]: 200%
- EC50 (Cytochrome P450 2D6): > 100000 nM
- clearance [19]: 5.33 mL/min/kg
- bioavailability [20]: 67%
- CL free (Canis familiaris): 107 mL/min/kg
- EC50 [21]: > 33000 nM
- Activity (Homo sapiens [22]): Non-Toxic
- clearance [23]: 32 mL/min/kg
- Efficacy [24]: 158%
- half-life [25]: 1.84 h
- CL free [26]: 95 mL/min/kg
- Activity [27]: Active
- bioavailability [28]: > 100%
- EC50 [29]: 181 nM
- EC50 [1]: 3 nM
- Activity [2]: 105%
- EC50 [30]: 339 nM
- Activity [3]: 103%
- Efficacy [31]: 143%
- Vd [32]: 1.4 L/kg
- AUC [33]: 68200 ng·h/mL

SMILES: Cc1cc(C(=O)Nc2sc3c(c2C(N)=O)CC(C)(C)OC3(C)C)[nH]n1
- EC50 [1]: 13 nM
- Activity [2]: 81%
- Activity [3]: 73%

SMILES: CC1(C)Cc2c(sc(NC(=O)Cc3ccn[nH]3)c2C(N)=O)C(C)(C)O1
- EC50 [1]: 136 nM

SMILES: CC(C)(C)CC(O)C(=O)Nc1sc2c(c1C(N)=O)CC(C)(C)OC2(C)C (centres undefined)
- Ratio EC50 (Homo sapiens [34]): 2000
- EC50 [1]: 0.54 nM
- Activity [2]: 102%
- Activity [3]: 58%

SMILES: Cc1ccc(C(=O)Nc2sc3c(c2C(N)=O)CCCC3)s1
- EC50 [1]: 652 nM
- Activity [2]: 72%

SMILES: CC1(C)Cc2c(sc(NC(=O)C(C)(C)CO)c2C(N)=O)C(C)(C)O1
- EC50 [1]: 75 nM

SMILES: Cc1[nH]nc(C(=O)Nc2sc3c(c2C(N)=O)CC(C)(C)OC3(C)C)c1Cl
- EC50 [1]: 11 nM
- EC50 [30]: 199 nM

SMILES: CC1(C)Cc2c(sc(NC(=O)c3cccnc3O)c2C(N)=O)C(C)(C)O1
- EC50 [1]: 190 nM

SMILES: CC1(C)Cc2c(sc(NC(=O)c3cn[nH]c3)c2C(N)=O)C(C)(C)O1
- EC50 [1]: 125 nM

SMILES: Cc1ccc(C(=O)Nc2sc3c(c2C(N)=O)CCNC3)s1
- Activity [2]: 3%

SMILES: Cc1cn[nH]c1C(=O)Nc1sc2c(c1C(N)=O)CC(C)(C)OC2(C)C
- EC50 [1]: 2 nM
- Activity [2]: 96%
- EC50 [30]: 123 nM
- Activity [3]: 83%

SMILES: CC1(C)Cc2c(sc(NC(=O)C3CCNC3=O)c2C(N)=O)C(C)(C)O1 (centres undefined)
- EC50 [1]: 101 nM

SMILES: CC1(C)Cc2c(sc(NC(=O)c3nnc[nH]3)c2C(N)=O)C(C)(C)O1
- EC50 [1]: 467 nM

SMILES: CC(C)(C)c1cc(C(C)(C)C)c(NC(=O)c2c[nH]c3ccccc3c2=O)cc1O [IVACAFTOR]
- EC50 [1]: 126 nM
- Activity [2]: 100%
- EC50 [30]: 1300 nM
- Activity [3]: 50%
